Data from article PMC2213384 (The Journal of Experimental Medicine, 1998).
Where two headings read alike, the source gives them in different places. Marks after values point to notes of the source that are not given here. Blank lines part the entries; values can stand above or below the molecule they belong to.

Key:
Qa-1^b [1] = type: binding, mouse; details: for Blocking of / binding to Qa-1^b at 20 μM (in words): 20 μM competitor; for Binding of poly-Gly peptides to Qa-1^b (in words): Table 2 in words, 20 μM
Qa-1^b [2] = details: previous finding; ref [6]; cited from earlier work
[3] = Solubility of peptides in running buffer / aqueous solvents; type: physicochemical
Summary of the method: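 Solubility was judged for peptides used as competitors in SPR on a Biacore 2000 at 25°C. The running buffer was Hepes-buffered saline, or 2% DMSO in HBS for the hydrophobic leader peptides. Competitors were at 20 μM (poly-Gly series titrated up to 20 μM), co-injected with 0.5 μM soluble Qa-1b at 1 μl/min for 20 min over immobilized QdmC5.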

sM3 = assay: SPR direct binding of sM3 to immobilized QdmC5; details: Fig. 1 B; 0.5 μM sM3, 20 μl at 1 μl/min
sCD1 = assay: SPR direct binding of sCD1 to immobilized QdmC5; details: data not shown
[4] = molecular target: QdmC5 peptide (…) (mouse); assay: SPR
[5] = molecular target: QdmC5 peptide (…) (mouse); assay: SPR; remark: listed apart in the source
[6] = molecular target: QdmC5 peptide (…) (mouse); assay: SPR; remark: listed apart in the source
[7] = molecular target: QdmC5 peptide (…) (mouse); assay: SPR; remark: listed apart in the source
[8] = molecular target: soluble Qa-1^b/β2-microglobulin dimer (mouse (C57BL/6) | murine) (UniProt P06339); assay: SPR

Blocking of / binding to Qa-1^b at 20 μM (in words) (Qa-1^b [1]; Fig. 1 D, 0.5 μM sQa-1^b): failed to bind
Molecule: MAPRTLLLL

Binding of poly-Gly peptides to Qa-1^b (in words) (Qa-1^b [1]): very little binding
Molecule: GMGGGGLGL

Blocking of Qa-1^b binding / binding ability over the titration (in words) (Qa-1^b [1]; Fig. 1 D, 0.5 μM sQa-1^b, competitor 200 nM to 20 μM, 1 μl/min for 20 min): completely blocked binding
Binding to Qa-1^b in 2% DMSO (in words) (Qa-1^b [1]; Fig. 3 B, running buffer 2% DMSO in HBS): bind Qa-1^b
Molecule: AMAPRTLLL [Qdm, reference compound]
Affinity of binding to Qa-1^b (in words) (Qa-1^b [2]): very high affinity

Solubility in 2% DMSO in HBS ([3]; 2% DMSO in HBS (SPR running buffer)): remained soluble
Solubility in aqueous solvents ([3]; aqueous solvents): not soluble in aqueous solvents
Molecule: VMSPTVLLL

Binding of poly-Gly peptides to Qa-1^b (in words) (Qa-1^b [1]): very little binding
Molecule: GMGGGGGLL

Binding at 200 nM (in words) (Qa-1^b [1]; Fig. 1 D, 0.5 μM sQa-1^b, competitor 200 nM): almost no binding
Molecule: 10-mer: Qdm extended by adding a leucine at position 10 (AMAPRTLLLL)
Binding relative to the Qdm nonamer at 20 and 2 μM (in words) (Qa-1^b [1]; Fig. 1 D, 0.5 μM sQa-1^b, competitor 20 and 2 μM): decreased binding relative to the nonamer

Blocking of / binding to Qa-1^b at 20 μM (in words) (Qa-1^b [1]; Fig. 1 D, 0.5 μM sQa-1^b): failed to bind
Molecule: MGAMAPRTL

Binding of soluble protein to immobilized peptide (in words) (sM3): failed to bind
Binding of soluble protein to immobilized peptide (in words) (sCD1): failed to bind
Molecule: AMAPCTLLL [QdmC5]

Blocked binding of sQa-1^b to immobilized QdmC5 peptide (Qa-1^b [1]; highest concentration tested (20 μM)): > 50%
Blocking activity at 200 nM (in words) (Qa-1^b [1]; titration, 200 nM): none
Blocking activity at 2 μM (in words) (Qa-1^b [1]; titration, 2 μM): relatively little blocking activity
Molecule: GMGGGGLLL

RU, binding in the absence of peptide [4]: 230 RU
RU, binding in the absence of peptide [5]: 263 RU
RU, binding in the absence of peptide [6]: 345 RU
RU, binding in the absence of peptide [7]: 276 RU
Molecule: soluble Qa-1^b/β2-microglobulin dimer (from UniProt P06339 21-357; P01887 21-119) (complex)

RU of sQa-1^b left on immobilised QdmC5 with 20 μM Qdm [8]: 25 RU
B1: Qdm peptide (…) (peptide)
peptide: AMAPRTLLL
